Measurements reported in publication PMC4360665 (CPT: Pharmacometrics & Systems Pharmacology, 2015).
Several values for one entry are separate records, joined by “and”; a condition that tells them apart may be missing. Equal entries are not always repeated. Where two headings read alike, the source gives them in different places.

What was measured:
CYP2C8 = target: T1, CYP2C8 (Homo sapiens, UniProt P10632); assay type: in vitro ADME; settings: montelukast at 1 µM; nine individual pediatric liver microsomes aged 1 month to 4 years; mean ± SD
T1 sequence (P10632 1-490): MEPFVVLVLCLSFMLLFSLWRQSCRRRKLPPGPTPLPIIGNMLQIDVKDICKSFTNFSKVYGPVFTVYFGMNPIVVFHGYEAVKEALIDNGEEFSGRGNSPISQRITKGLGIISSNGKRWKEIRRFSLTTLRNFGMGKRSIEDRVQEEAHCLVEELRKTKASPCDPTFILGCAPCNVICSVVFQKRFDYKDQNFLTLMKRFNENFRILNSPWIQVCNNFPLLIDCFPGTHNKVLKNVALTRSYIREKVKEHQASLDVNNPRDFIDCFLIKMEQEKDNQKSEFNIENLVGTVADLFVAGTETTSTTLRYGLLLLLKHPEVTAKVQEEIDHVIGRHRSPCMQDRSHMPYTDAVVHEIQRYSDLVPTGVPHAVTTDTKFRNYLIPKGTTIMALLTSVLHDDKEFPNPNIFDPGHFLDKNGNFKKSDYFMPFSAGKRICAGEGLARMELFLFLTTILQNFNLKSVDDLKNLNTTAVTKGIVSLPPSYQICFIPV
Summary of the method: (§1)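 Substrate depletion of the test compound in nine individual pediatric liver microsomes in 100 mM potassium phosphate (pH 7.4) at 37°C, with and without CYP-selective inhibitor (1 µM; ketoconazole for CYP3A, montelukast for CYP2C8). NADPH regenerating system starts the reaction (t=0). Serial aliquots are extracted with methanol/ZnSO4 plus internal standard and analysed by online SPE-LC-MS/MS. kel comes from the log %-remaining vs time slope. % contribution is calculated from kel with and without inhibitor.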

[1] = system: P-glycoprotein (MDR1/ABCB1); settings: cited from earlier work
CYP3A = assay type: in vitro ADME, human; settings: ketoconazole at 1 µM; nine individual pediatric liver microsomes aged 1 month to 4 years; mean ± SD
Summary of the method: as §1

recombinant CYP3A7 = recombinant CYP3A7 (Homo sapiens, UniProt P24462); assay: Substrate depletion assay with recombinant CYP3A7; assay type: in vitro ADME
Summary of the method: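 Recombinant CYP3A7 (with reductase and cytochrome b5) was brought to 0.4 mg/ml protein with blank microsomes and incubated with sirolimus in 100 mM potassium phosphate, pH 7.4, at 37°C with shaking. NADPH regenerating system started the reaction (t = 0), with aliquots taken at serial times. Sirolimus remaining was measured by on-line SPE–HPLC–MS/MS against an internal standard. The slope of log % remaining versus time was converted to CLint per pmol CYP.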

[2] = assay type: in vivo, human; settings: for Mean sirolimus oral clearance: allometrically scaled (0.75, 70 kg)
Summary of the method: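 Oral dosing began at 0.8 mg/m2 twice daily, then adjusted to trough targets of 10 to 15 ng/ml. Concentrations were drawn at 8–14 days, then every 2 weeks (LLOQ 1.0 ng/ml). First-4-week samples (1–3 per patient) fed a Bayesian one-compartment estimator with pediatric neurofibromatosis priors, estimating clearance only. Clearances were scaled allometrically (exponent 0.75, 70 kg), and an Emax fit against age gave CLmatured and Age50.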

Sequence of recombinant CYP3A7 (P24462 whole entry): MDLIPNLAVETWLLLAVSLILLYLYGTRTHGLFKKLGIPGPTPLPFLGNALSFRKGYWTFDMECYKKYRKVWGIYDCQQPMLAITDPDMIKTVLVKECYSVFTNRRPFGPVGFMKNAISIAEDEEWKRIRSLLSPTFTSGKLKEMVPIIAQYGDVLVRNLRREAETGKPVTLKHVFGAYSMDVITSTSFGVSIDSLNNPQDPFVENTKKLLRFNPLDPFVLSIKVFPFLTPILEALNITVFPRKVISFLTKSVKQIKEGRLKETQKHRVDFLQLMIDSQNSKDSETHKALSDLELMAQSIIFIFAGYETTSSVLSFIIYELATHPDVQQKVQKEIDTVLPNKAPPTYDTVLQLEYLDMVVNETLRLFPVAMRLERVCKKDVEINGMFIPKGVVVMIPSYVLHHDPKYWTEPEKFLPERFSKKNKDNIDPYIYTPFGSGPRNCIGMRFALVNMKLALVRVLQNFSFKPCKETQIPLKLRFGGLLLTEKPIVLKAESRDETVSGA

% of Contribution of CYP2C8 to sirolimus metabolism (CYP2C8): less than 10% and 8.5±4.3%
% of Contribution of CYP3A to sirolimus metabolism (CYP3A): 95.8% and 95.8±4.8%
fold lower CLint of CYP3A7 than reported CYP3A4 activity (recombinant CYP3A7; CYP3A4 value from ref 17): 30 fold
fold lower CLint of CYP3A7 than reported CYP3A5 activity (recombinant CYP3A7; CYP3A5 value from ref 17): 13 fold
CLint for recombinant CYP3A7 (recombinant CYP3A7; substrate depletion, 37°C, pH 7.4): 0.30 µl/min/pmol CYP protein
Mean sirolimus oral clearance ([2]; age group 1 year (≥1, <2), n=5): 17 ± 4 L/h
Mean sirolimus oral clearance ([2]; age group 1–8 months (<1), n=9): 11 ± 3 L/h
Mean sirolimus oral clearance ([2]; age group 2 years (≥2, <3), n=3): 21 ± 3 L/h
Mean sirolimus oral clearance ([2]; age group 3–18 years (≥3), n=27): 18 ± 6 L/h
Observed CLmatured ([2]; clinical clearance estimates, patients 1 months to 3 years, n = 20, Emax model): 19.4 ± 2.2 L/h/70 kg
SMILES: CO[C@H]1C[C@@H]2CC[C@@H](C)[C@@](O)(O2)C(=O)C(=O)N2CCCC[C@H]2C(=O)O[C@H]([C@H](C)C[C@@H]2CC[C@@H](O)[C@H](OC)C2)CC(=O)[C@H](C)/C=C(\C)[C@@H](O)[C@@H](OC)C(=O)[C@H](C)C[C@H](C)/C=C/C=C/C=C/1C [sirolimus]
substrate of P-glycoprotein (MDR1/ABCB1) [1]: substrate
